Compound activity from PubChem BioAssay.
Shown are actives, neighbours in structure and some others; about 2.1% of the full set was active somewhere.
bCat nuc transl: modulators of beta-catenin nuclear translocation, primary screen, imaging, HeLa cells, immunofluorescence, high-content | nuclear translocation activity, % at 5 µM | 190,000 tested, 0.3% active | AID 1665, 2009;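 active = nuclear translocation activity above 50% at 5 µM, with a well cell count of 50 or more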;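 also: per-cell ratio of nuclear to cytoplasmic median beta-catenin stain intensity; plate controls were DMSO negative control for no effect and GSK-3 inhibitor IX positive control for full effect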
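Signal – beta-catenin immunofluorescence imaging with DAPI · Test system – human HeLa cell line · Dosing – 5 µM primary single dose, 0.1% DMSO, 0.02–20 µM confirmation series · Measure – % activation, nuclear-to-cytoplasmic median beta-catenin signal ratio per cell · Incubation – 24 h compound exposure at 37°C, 5% CO2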
KLF5 inh: KLF5 expression inhibitors, primary screen, DLD-1 cells, luminescence; AID 1700, 2009; 290,000 tested, 0.23% active; inhibition, % at 5 µM; DLD-1 KLF5 promoter-luciferase reporter;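 active = inhibition above a per-plate limit of that plate's mean compound inhibition plus 3 SD, cut at about 60% in these data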;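 also: 0% = DMSO wells and 100% = LY294002 at 200 µM; higher means less KLF5 promoter-driven luciferase light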
BaF3 tox: parental Ba/F3 cell viability inhibition, counter-screen for JAK2V617F inhibitor project, murine pro-B, CellTiter-Glo luminescence. CellTiter-Glo ATP luminescence. inhibition, % at 5.6 µM. 220,000 tested, 1.1% active. AID 1486, 2009;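 active = inhibition above a per-campaign cutoff, the mean inhibition of all tested compounds plus 3 SD, cut at about 27% in these data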;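 also: 0% = DMSO wells and 100% = JAK Inhibitor I control wells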
IEC-6 cytotox: cytotoxicity in IEC-6 intestinal epithelial cells, primary screen, cytotoxicity control for KLF5 inhibitor project, cell-based, luminescence | inhibition, % at 5 µM | IEC-6 cytotoxicity, luminescence viability | 290,000 tested, 0.78% active | AID 1825, 2009;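 also: 0% = plate median of test compound wells and 100% = cytotoxic reference compound wells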
MT stabilizer: microtubule stabilizers in HeLa cells, primary screen, imaging, high-content imaging. HeLa tubulin immunostaining HCS, 24 h; share of cells brighter than vehicle mean+2SD. % tubulin-high responders, % at 10 µM. 200,000 tested, 0.83% active. AID 2205, 2009;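 active = plate Z-score above 3 for both tubulin-high and condensed-nucleus cell shares, with cell loss under 80%, at 10 µM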;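 also: anti alpha tubulin signal scored within the nucleus-defined area of each cell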
Ba/F3 V617F tox: reduced viability of JAK2V617F-dependent Ba/F3 cells, primary screen, JAK2V617F inhibitor project, cell-based, Ba/F3 EpoR-JAK2V617F, luminescence. ATP luminescence. inhibition, % at 5.6 µM. 220,000 tested, 1.1% active;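 active = inhibition above the campaign mean plus 3 SD over all tested compounds, cut at about 24% in these data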;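 also: cytokine-independent growth of Ba/F3 cells driven by EpoR plus mutant JAK2; 0% = DMSO-treated cells and 100% = JAK inhibitor I control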
IEC-6 cytotox cf: cytotoxic compounds in IEC-6 epithelial cells, confirmation, cytotoxicity control, cell-based, luminescence; shares compounds with IEC-6 cytotox; IEC-6 rat intestinal epithelial viability; inhibition, % at 5 µM; 1,900 tested, 63% active;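 also: 0% = vehicle and 100% = reference cytotoxic drug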
* hit, by the source's call; nt = not tested or not shown. Rule as the data show it, unless noted: active = inhibition above about 22%; inactive = the rest.

SMILES	bCat nuc transl	KLF5 inh	BaF3 tox	IEC-6 cytotox	MT stabilizer	Ba/F3 V617F tox	IEC-6 cytotox cf
Cc1cccc(CSc2cccc3cccnc23)c1	nt	-48	-2	32*	4	6	37*
CCC1S/C(=C(\C#N)C(=O)NCc2ccco2)N(c2ccc(Br)cc2)C1=O (configuration not stated)	-3	-18	5	2	2	-1	nt
O=c1[nH]c(=O)n(Cc2ccco2)c2c1C(C(F)(F)F)(C(F)(F)F)N=C(Cc1ccccc1)N2	0	-12	2	-5	3	-3	nt
Cc1cccc(NC(=O)Nc2ccc3c(c2)CCC3)c1	nt	-113	nt	90*	nt	nt	8
COC(=O)c1c(N)sc(C(C)=O)c1C	-6	-9	0	-1	4	-4	nt
CCOc1cc(-c2c(C#N)c(N)nc3c2CCc2ccccc2-3)ccc1O	-2	-21	1	14	23	-3	nt
Cc1cc2nc(/C=C/c3cccnc3)[nH]c2cc1C	nt	6	nt	88*	nt	nt	59*
Nc1nc(-c2ccccc2)cc(N2CCCCC2)n1	56*	61	77*	82*	14*	70*	59*
Cc1ccccc1CS(=O)(=O)Cc1ccc(C(=O)NCCCN2CC(C)CC(C)C2)o1 (configuration not stated)	0	-3	2	0	1	0	nt
CCc1ccccc1N(C)S(=O)(=O)c1ccc(-c2cc(C)no2)s1	nt	52	nt	47*	nt	nt	18
COc1ccc2cc1Oc1ccc(cc1)CC1c3c(cc(OC)c4c3Oc3cc5c(cc3O4)CCNC5C2)CCN1C (configuration not stated)	30	-10	1	45*	nt	-1	8
COc1cc2[nH]c(=S)nc(NCc3cccc(Cl)c3)c2cc1OC	nt	-8	nt	27*	nt	nt	8
Cc1ccc(C(=O)CSc2nc3ccccc3c(=O)[nH]2)cc1	nt	-58	0	14	1	-2	nt
COc1ccc(C(=O)Oc2c(CN3CCOCC3)cc(Cl)c3cccnc23)cc1OC	nt	3	6	-2	1	-2	nt
N#C/C(=C(/O)c1ccc(Br)s1)c1nc2ccccc2[nH]1	nt	8	nt	34*	nt	nt	46*
Cc1nc2ccc(NC(=O)CSc3nnc(C)s3)cc2[nH]1	nt	6	nt	-10	nt	nt	nt
CCNC(=O)NC(=O)COC(=O)CCc1nc(=O)c2ccccc2n1C	-1	-25	7	-3	2	3	nt
C#CC(=O)N(c1ccc(OC)c(OC)c1)C(C(=O)NC1CCCC1)c1cccs1 (configuration not stated)	-4	-2	52*	100*	1	99*	79*
COC(=O)c1ccccc1NC(=O)c1cc(-c2ccc(OC)c(OC)c2)on1	nt	3	5	3	4	-1	nt
COc1ccc(-c2c(C#N)c(N)nc3c2CCc2ccccc2-3)cc1OC	nt	22	10	34*	34*	22	24*
COc1cccc(C2CC(c3ccc(Br)cc3)=NN2C(=O)c2ccncc2)c1OC (configuration not stated)	-6	-24	9	-1	12	4	nt
CCc1ccccc1NC(=O)c1ccc2c(O)c(S(=O)(=O)c3ccc(OC)cc3)c(=O)[nH]c2c1	nt	-1	nt	-6	nt	nt	nt
Cc1ccc(-c2cc(=O)c3cc(C)ccc3[nH]2)cc1	nt	-51	7	8	17	2	nt
c1ccc(CN2CCC(Nc3nc(-c4cccnc4)nc4ccccc34)CC2)cc1	0	-31	9	24*	3	3	19
CC(=O)c1cccc(S(=O)(=O)NCC(c2ccco2)N2CCCCC2)c1 (configuration not stated)	5	-37	7	-3	2	0	nt
Cc1cccc(OCC(=O)Nc2ccc(C(=O)NCc3cccnc3)cc2)c1	nt	7	-4	26*	2	12	-12
CCC(CC)C(=O)Nc1cccc(-c2ccc3nncn3n2)c1	nt	-26	nt	0	nt	nt	nt
O=C(Nc1ccccc1SCC1CSc2nc3ccccc3c(=O)n21)c1ccccc1 (configuration not stated)	-4	8	4	50*	0	-1	32*
